This is an account of results in paper PMC8694313 (RSC Advances, 2021).

Values after ≈ are worked out from the molar mass of the structure shown.

Test [1] concerns Escherichia coli. In words: In vitro antibacterial MIC determination. Format: cell-based. In a few lines:
(§1)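 Bacteria grown on nutrient agar, subcultured to log phase in nutrient broth, then diluted in sterile saline to about 10^5–10^6 CFU mL−1. Test compounds diluted in acetone, DMSO or diethyl ether (ether preferred). Saturated disks placed on spread-plated inoculum and incubated at 37 °C for 24 h. MIC determined across different compound concentrations, with streptomycin as standard.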

Test [2] concerns RAW 264.7 cells. In words: MTT assay, LPS-induced inflammation in RAW 264.7. The note with it: RAW 264.7, pre-treatment 100 μM and 200 μM, then LPS; Fig. 4. Format: cell-based, murine. In outline: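 Mouse RAW 264.7 macrophages kept in high-glucose DMEM with 10% heat-inactivated FBS and 1% penicillin–streptomycin at 37 °C, 5% CO2. Cells seeded at 5 × 10^5 cells per mL, pretreated 1 h with test compound (100 or 200 μM), then stimulated with […] for 24 h. Medium replaced; 0.5 mg mL−1 MTT for 3 h; formazan dissolved in DMSO; OD read at 540 nm. Percent inflammation derived by subtracting percent viability relative to control.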
In general terms: Formazan colour is commonly taken as a measure of viable cells.

Test [3] has as its system Aspergillus niger. The test is described as follows: In vitro antifungal MIC, poison plate technique. Format: cell-based.
Test [4] deals with T1, COX-1 (Ovis aries, UniProt P05979).
T1 sequence (P05979 25-600): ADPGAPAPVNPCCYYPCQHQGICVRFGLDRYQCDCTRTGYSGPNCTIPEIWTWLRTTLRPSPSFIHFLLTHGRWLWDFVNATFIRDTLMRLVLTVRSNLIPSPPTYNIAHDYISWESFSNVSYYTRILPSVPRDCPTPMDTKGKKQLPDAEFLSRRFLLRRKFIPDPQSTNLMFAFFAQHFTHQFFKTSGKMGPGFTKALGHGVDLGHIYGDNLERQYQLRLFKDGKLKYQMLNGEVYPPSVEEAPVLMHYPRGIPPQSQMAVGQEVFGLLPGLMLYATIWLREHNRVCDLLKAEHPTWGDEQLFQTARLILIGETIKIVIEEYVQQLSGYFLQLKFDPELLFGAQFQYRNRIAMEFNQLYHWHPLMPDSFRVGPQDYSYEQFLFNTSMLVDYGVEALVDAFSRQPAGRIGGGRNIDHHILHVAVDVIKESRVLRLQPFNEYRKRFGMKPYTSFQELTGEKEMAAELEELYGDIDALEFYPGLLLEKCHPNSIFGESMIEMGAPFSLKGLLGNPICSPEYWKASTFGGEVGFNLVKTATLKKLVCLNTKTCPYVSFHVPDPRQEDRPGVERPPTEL
In words: Colorimetric COX. Format: biochemical, ovine. Particulars: read-out: % inhibition of COX, COX-1.

Test [5] concerns RAW 264.7 cells. In words: Nitrite. The test is classed as cell-based, murine. Particulars: RAW 264.7, 100 μM and 200 μM pre-treatment; Fig. 5. In outline:
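RAW 264.7 cells (1 × 10^6) seeded in flasks and left to adhere overnight. Pretreated 1 h with test compound (100 or 200 μM), then 100 μM LPS for 24 h at 37 °C, 5% CO2. Supernatant mixed with an equal volume of Griess reagent (0.1% naphthylethylenediamine and 1% sulfanilamide, 1:1, in 5% phosphoric acid) for 10 min in the dark at room temperature; A540 read. Nitrite quantified from a NaNO2 standard curve (0.1–6.25 μM), expressed as μmol NO2−/mg protein. Triplicates.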

The test system of test [6] is carrageenan-induced paw edema. The test is described as follows: Carrageenan induced hind paw edema assay. Format: in vivo. Particulars: rat, 100 mg kg^−1 p.o., mean ± SEM. In a few lines: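 Rats, six per group, acclimatized one week (25 ± 2 °C, 12 h light/dark, standard pellets, water ad libitum). […] Paw volume measured by plethysmometer displacement to the lateral malleolus at 1, 3 and 6 h. Mean ± SEM.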
For orientation: In the carrageenan paw model, swelling and tenderness develop within hours.

The subject of test [7] is Aspergillus flavus. The test is described as follows: In vitro antifungal MIC, poison plate technique. The test is classed as cell-based.
Test [8] concerns cotton pellet induced granuloma. In words: Cotton pellets induced granuloma assay. The test is classed as in vivo. The note with it: rat, 100 mg kg^−1 p.o. for 8 d, mean ± SEM. In a few lines:
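Two sterile 10 mg cotton pellets implanted ventrally in rats, six per group. […] On day 9 rats were killed under excess ether. Pellets were freed of tissue and weighed wet, then dried at 55 °C for 6 h or to constant weight. Granuloma equals dry weight minus cotton weight. Mean ± SEM.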

Test [9] has as its target T2, COX-2 (Ovis aries, UniProt P79208).
T2 sequence (P79208 17-603): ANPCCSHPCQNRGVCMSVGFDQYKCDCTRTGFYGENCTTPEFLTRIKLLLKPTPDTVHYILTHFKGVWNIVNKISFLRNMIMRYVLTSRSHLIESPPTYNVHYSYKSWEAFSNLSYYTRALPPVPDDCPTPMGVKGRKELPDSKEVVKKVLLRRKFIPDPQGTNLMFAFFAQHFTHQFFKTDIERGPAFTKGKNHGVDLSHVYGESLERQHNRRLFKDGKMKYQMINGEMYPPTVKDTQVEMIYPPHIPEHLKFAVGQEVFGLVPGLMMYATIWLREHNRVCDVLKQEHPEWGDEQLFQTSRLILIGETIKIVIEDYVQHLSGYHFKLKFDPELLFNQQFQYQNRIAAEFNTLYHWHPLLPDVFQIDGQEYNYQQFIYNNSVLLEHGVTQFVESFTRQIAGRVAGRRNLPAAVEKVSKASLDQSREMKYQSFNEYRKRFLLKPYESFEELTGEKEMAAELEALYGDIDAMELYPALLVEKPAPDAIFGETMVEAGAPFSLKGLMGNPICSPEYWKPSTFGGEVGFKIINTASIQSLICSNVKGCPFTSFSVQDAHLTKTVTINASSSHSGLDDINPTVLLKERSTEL
In words: Colorimetric COX. The test is classed as biochemical, ovine. The note with it: read-out: % inhibition of COX, COX-2.

The subject of test [10] is Staphylococcus aureus. In words: In vitro antibacterial MIC determination. Format: cell-based. In outline: as §1
In test [11] the test system is Rhizopus arrhizus. In words: In vitro antifungal MIC, poison plate technique. The test is classed as cell-based.
For test [12], the system named is Bacillus subtillis. The test is described as follows: In vitro antibacterial MIC determination. The test is classed as cell-based. In a few lines:
as §1

Test [13] has as its system Pseudomonas aeruginosa. In words: In vitro antibacterial MIC determination. The test is classed as cell-based. In outline: as §1

`O=S(=O)(NC[C@@H](O)[C@@H]1CCc2cc(F)ccc2O1)c1ccc(F)cc1F` [Compound 8f, N-((R)-2-((S)-6-Fluorochroman-2-yl)-2-hydroxyethyl)-2,4-difluorobenzenesulfonamide]: the MIC is 24.1 ± 1.02 µg/mL (≈ 62.1 µM) in test [1]; 15.7 ± 0.69 µg/mL (≈ 40.4 µM) in test [3]; 16.2 ± 0.82 µg/mL (≈ 41.8 µM) in test [7]; 19.9 ± 0.66 µg/mL (≈ 51.3 µM) in test [10]; 19 ± 0.2 µg/mL (≈ 49.2 µM) in test [11]; 16.2 ± 0.94 µg/mL (≈ 41.9 µM) in test [12]. In addition, the MIC in test [13] was determined as 26.8 ± 0.55 µg/mL (≈ 69.3 µM). Also, the “anti-inflammatory activity against LPS induced cell death / inflammation (MTT)” value in [2] is “strong anti-inflammatory activity”. The inhibition at 100 µM in test [4] amounted to 33.9 ± 1.06%; in test [9] it was 28.7 ± 0.07%. The inhibition at 200 µM in test [4] was found to be 73.85 ± 0.54%; in test [9] it was 52.1 ± 0.78%. Also, in [5], the “inhibition of LPS-induced NO production” value is recorded as “strong inhibition”. Also, the Paw volume in [6] (1 h after carrageenan) worked out at 0.62 ± 0.10 mL; in test [6] (3 h after carrageenan) it was 0.86 ± 0.32 mL; in test [6] (6 h after carrageenan) it was 1.10 ± 0.13 mL. For the same compound, the “Weight, Dry (cotton pellet)” value in [8] came out at 70.66 ± 2.33 mg. Besides, the “Weight, Wet (cotton pellet)” value in test [8] came out at 139.82 ± 2.42 mg.

For orientation: MIC means the lowest concentration that inhibits growth of the organism. The low end stands for a more susceptible organism, the high end for a less susceptible organism. As a reminder, the inhibition is the relative decrease from the control value, in per cent.
